# N-glyco inh: blocks N-linked glycosylation in D54 reporter cells | D54 ERlucT glycosylation luciferase reporter, 24 h; percent of 100 nM tunicamycin response | reporter increase, % at 12.5 µM | hit rate 0.23% among 360,000 | AID 588692;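 active = mean luciferase reporter signal, scaled so untreated is 0 and the glycosylation-blocking control 100, at or above a set limit in every replicate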;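 note: luciferase carries N-glycosylation sites so blocking glycosylation raises the light; 0% = median of neutral control wells and 100% = median of 100 nM tunicamycin wells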
# FN deposition inh: fibronectin deposition inhibition. AH1F fibroblasts, Alexa488-fibronectin deposition fluorescence, overnight. inhibition, % at 12.6 µM. hit rate 0.086% among 350,000. AID 743247;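 active = mean inhibition across replicates of 30% or more, regardless of how many single replicates reach that level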;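 note: positive control wells lacked labelled fibronectin entirely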
#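 Assay system: AH1F fibroblasts / Quantity: 10000 cells per well / Medium: DMEM plus 2% serum, read in PBS / Reagent: labelled fibronectin 24 nM / Dosing: single dose, pinned / Times: 1 h cell attachment, overnight exposure to compound and label / Signal: fluorescence, ex 485 nm, em 525 nm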
# AF4-AF9 inh: blocks AF4 peptide binding to human AF9; hit rate 0.47% among 350,000; P42568; AID 651704; AlphaScreen, biotin-AF4 peptide binding to FLAG-AF9; inhibition, % at 10 µM;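 active = every replicate reaching a set inhibition limit, whatever the replicate mean, cut at about 25% in these data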;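 note: 0% = plate neutral control median and 100% = total signal loss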
# Target sequence (P42568 whole entry, looked up): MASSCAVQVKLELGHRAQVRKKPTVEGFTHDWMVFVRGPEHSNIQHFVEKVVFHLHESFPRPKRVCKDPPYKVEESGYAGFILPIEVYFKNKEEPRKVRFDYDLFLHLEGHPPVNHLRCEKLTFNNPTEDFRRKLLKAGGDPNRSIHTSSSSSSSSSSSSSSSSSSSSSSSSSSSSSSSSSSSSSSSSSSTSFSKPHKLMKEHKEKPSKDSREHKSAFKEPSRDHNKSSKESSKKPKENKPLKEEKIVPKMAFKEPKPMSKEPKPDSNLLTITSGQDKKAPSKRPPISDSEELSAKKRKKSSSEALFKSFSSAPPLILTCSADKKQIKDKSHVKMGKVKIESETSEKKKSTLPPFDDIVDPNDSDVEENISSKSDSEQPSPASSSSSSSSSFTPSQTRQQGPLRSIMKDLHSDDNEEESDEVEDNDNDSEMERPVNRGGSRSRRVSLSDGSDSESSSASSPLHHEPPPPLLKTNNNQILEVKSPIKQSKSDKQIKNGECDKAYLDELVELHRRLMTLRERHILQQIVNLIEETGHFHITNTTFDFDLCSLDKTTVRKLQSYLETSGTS
# Env fusion inh: blocks HIV Env-driven cell-cell fusion; HeLa-JRFL Env/CEM21 cell fusion, luciferase; inhibition, % at 12.3 µM; hit rate 1.1% among 360,000; AID 651610;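 active = mean replicate inhibition score of at least 50 and every replicate individually at or above 50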;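 note: 0% = plate neutral controls and 100% = maraviroc near 300 nM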
# EWS-Fli block: blocks EWS/Fli oncoprotein-driven transcription; A673 NR0B1-luciferase reporter, viability-normalised; inhibition, % at 12.6 µM; hit rate 0.67% among 350,000;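 active = mean inhibition of at least 50% after viability correction, with every replicate also passing that limit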;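 note: firefly luciferase signal divided by Alamar Blue viability fluorescence both relative to DMSO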
# PAX8 inh HTS: inhibitors of PAX8 transcriptional activity in RMG-I cells; hit rate 1.2% among 360,000; RMG-I TPO-luciferase reporter, SteadyGlo, 24 h; AID 652154; inhibition, % at 12.6 µM;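 active = mean replicate inhibition at least 60% with every replicate also reaching 60%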;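 note: luciferase light reporting Pax8 driven TPO promoter activity; plate controls were median of neutral control wells for no effect and mitoxantrone controls for full effect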
# An asterisk follows results filed as active; · = not tested or not shown; ! = a repeat was not active; [ ] = dose if it differs, or a comment. A selection: hits, their analogues and other compounds. The true share with any hit is near 2.5%.
SMILES,N-glyco inh,FN deposition inh,AF4-AF9 inh,Env fusion inh,EWS-Fli block,PAX8 inh HTS
C[C@H](CO)N1C[C@H](C)[C@H](CN(C)Cc2ccc(C(F)(F)F)cc2)Oc2ccc(NS(=O)(=O)c3ccc(Cl)cc3)cc2CC1=O,·,·,2.4,-14.0[16.7 µM],59.2*,4.3
CC1(C)CC(N2CCCC2)=CC(=[N+]2CCCC2)C1,2.1,1.4,-3.5,59.4*,7.8,13.5
CN1CCN(C(=O)C[C@@H]2CC[C@H]3[C@@H](COC[C@H](O)CN3CC3CC3)O2)CC1,·,2.8,-1.4,·,-5.1,-17.1
COC(=O)C[C@@H]1CC[C@H](NS(=O)(=O)c2ccccc2F)[C@H](CO)O1,·,-0.1,-2.3,13.8[16.7 µM],-0.2,3.6
Cc1cccc(COC[C@H](Cc2ccccc2)N2CCN(C(=O)c3ccc(Cl)c(Cl)c3)CCC2=O)c1,·,18.6,-0.5,82.8*,16.7,4.5
COc1ccc(NC(=O)C2CCN(c3nc(-c4ccc(OC)cc4)no3)CC2)cc1,0.6,2.0,0.7,12.0,0.4,-78.1
COc1ccc([C@@H]2[C@@H]3C(=O)N(C(C)(C)C)C(=O)[C@@H]3[C@]3(Cc4ccccc4)C(=O)N(c4ccccc4)C(=O)N23)cc1,1.2,-8.6,-25.8,4.0,-11.2,-8.4
O=C(C[C@H]1CC[C@H]2[C@@H](COC[C@@H](O)CN2S(=O)(=O)c2ccc(F)cc2)O1)NCC1CCCCC1,·,0.6,8.8,33.8[16.7 µM],-7.3,3.2
O=[N+]([O-])c1ccccc1/C=C\C=N\N1CCN(c2ccccc2)CC1,4.6,2.3,42.1*,8.1,-12.0,0.4
Clc1ccc(OCc2nnc(SCc3nc4ccccc4[nH]3)n2Cc2ccco2)cc1,-6.1,·,·,56.2*,·,44.8
COc1ccc(S(=O)(=O)N(C)C[C@H]2Oc3ccc(NC(=O)Nc4ccc(C(F)(F)F)cc4)cc3C(=O)N([C@H](C)CO)C[C@H]2C)cc1,·,-5.1,-0.9,3.3[16.7 µM],8.4,·
COc1ccc2[nH]c(=O)c(CN(CCN3CCCC3)C(=O)Nc3ccccc3Cl)cc2c1,-11.6,·,·,·,·,·
C[C@@H]1CN([C@H](C)CO)C(=O)c2cc(NC(=O)Nc3ccc(F)cc3)ccc2O[C@@H](C)CCCCO[C@H]1CN(C)Cc1ccc(C(F)(F)F)cc1,·,-18.1,1.7,67.9*[16.7 µM],69.9*,106.6*
Cc1noc(C)c1NC(=O)Nc1ccc2c(c1)C(=O)N([C@H](C)CO)C[C@H](C)[C@H](CN(C)C(=O)NC(C)C)OCCCC[C@@H](C)O2,·,-0.6,-6.8,-12.7[16.7 µM],-6.0,-14.7
COc1ccc(C(=O)Cn2c(=N)n(C)c3ccccc32)cc1,-8.6,3.7,0.0,-43.4,-101.3,-121.2
C[C@@H]1CCCCO[C@H](CN(C)C(=O)Cc2ccccc2)[C@H](C)CN([C@@H](C)CO)C(=O)c2cc(NC(=O)NC3CCCCC3)ccc2O1,·,·,·,-2.1[16.7 µM],-3.1,17.6
COC(=O)[C@@]1(C)[C@H]2C(=O)N(Cc3ccccc3)C(=O)[C@H]2[C@H]2CN=C(SCc3ccc(C#N)cc3)N21,-0.7,-0.4,-2.7,75.2*,-6.7,-7.7
O=C(C[C@H]1CC[C@H]2[C@@H](COC[C@H](O)CN2S(=O)(=O)c2ccccc2)O1)NCC1CCCCC1,·,-2.4,33.4*,·,11.2,5.9
COc1cc(CNc2ccc(O)cc2)cc(Br)c1OCc1ccccc1F,-2.3,·,·,·,·,·
CCCC[C@H](CN(N=O)[C@@H](Cc1ccccc1)CN(C)N=O)N(CCc1ccccc1)N=O,-6.7,0.9,4.1,88.4*,7.2,10.6
CO/N=C/c1ccc(N2CCN(C(=O)c3ccc(Cl)cc3Cl)CC2)c([N+](=O)[O-])c1,-3.3,-4.6,·,78.1*,·,·
COc1ccc(/C=N/NC(=O)COc2ccccc2-c2ccccc2)cc1,13.4,-4.6,·,-203.6,·,74.0*
C[C@H]1CN([C@@H](C)CO)C(=O)c2c(c3ccccc3n2C)-c2ccccc2CO[C@@H]1CN(C)S(=O)(=O)c1ccc(Cl)cc1,·,-2.2,0.8,·,15.2,·
CN1c2ccc(-c3ccccc3)cc2[C@@H]2[C@@H](CCN2C(=O)NC2CCCCC2)[C@@H]1CO,·,8.9,23.5,8.7[16.7 µM],4.2,81.3*
Cc1noc(C)c1NC(=O)Nc1ccc2c(c1)C(=O)N([C@@H](C)CO)C[C@H](C)[C@H](CN(C)C(=O)Nc1ccc(F)cc1)O2,·,10.5,6.7,0.9[16.7 µM],1.5,-7.8

# Compound activity (PubChem BioAssay)
